Assay results from ChEMBL document CHEMBL2040841, “Design, synthesis and evaluation of triazole functionalized ring-fused 2-pyridones as antibacterial agents” (Eur J Med Chem, 2012).
Active and inactive are the calls of the source. No cut-off for these calls is given here.

Tests used:
Escherichia coli [1] = experiment: Inhibition of type 1 pili formation in uropathogenic Escherichia coli isolate UTI89 assessed as inhibition of biofilm formation after 24 hrs by crystal violet staining method; assay type: functional, organism-based; conditions: isolate UTI89, 24 h
How it was run: (§1)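 UTI89 grown overnight in LB at 37 °C, then diluted 1:1000 in LB under type-1 pili inducing conditions. Compounds were added at a constant DMSO level, and the plates were incubated 24 h in humid boxes at 26 °C. Wells were washed with water, air dried and stained with 1% crystal violet, and absorbance was read at 600 nm. Growth was monitored in separate plates. Triplicates were compared with DMSO-treated controls.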

Escherichia coli [2] = experiment: Antibacterial activity against uropathogenic Escherichia coli isolate UTI89 assessed as inhibition of biofilm formation at 200 uM after 24 hrs by crystal violet staining method; assay type: functional, organism-based; how it was run: as §1

SMILES	EC50 (Escherichia coli [1])	inhibition (Escherichia coli [2])
O=C(O)[C@@H]1CSc2c(-c3cn([C@H](CO)Cc4ccccc4)nn3)c(Cc3cccc4ccccc34)c(Br)c(=O)n21	150 µM	–
O=C(O)[C@@H]1CSc2c(-c3cn(Cc4ccccc4)nn3)c(Cc3cccc4ccccc34)c(Br)c(=O)n21	100 µM	–
CCn1cc(-c2c(Cc3cccc4ccccc34)c(Br)c(=O)n3c2SC[C@H]3C(=O)O)nn1	> 200 µM	inactive
O=C(O)[C@@H]1CSc2c(-c3cn([C@@H]4OC[C@@H](O)[C@H](O)[C@H]4O)nn3)c(Cc3cccc4ccccc34)c(Br)c(=O)n21	> 200 µM	inactive
Cc1ccc(Cn2cc(-c3c(Cc4cccc5ccccc45)c(Br)c(=O)n4c3SC[C@H]4C(=O)O)nn2)cc1	200 µM	inactive
O=C(O)[C@@H]1CSc2c(-c3cn([C@@H]4OC[C@@H](O)[C@H](O)[C@H]4O)nn3)c(Cc3cccc4ccccc34)cc(=O)n21	> 200 µM	inactive
O=C(O)c1c(-c2cn(Cc3ccccc3)nn2)sc2c(C3CC3)c(Cc3cccc4ccccc34)cc(=O)n12	> 200 µM	inactive
CCn1cc(-c2c(Cc3cccc4ccccc34)cc(=O)n3c2SC[C@H]3C(=O)O)nn1	> 200 µM	inactive
O=C(O)c1c(-c2cn(Cc3ccccc3)nn2)sc2c(-c3cccc(C(F)(F)F)c3)c(Cc3cccc4ccccc34)cc(=O)n12	50 µM	–
Cn1cc(-c2c(Cc3cccc4ccccc34)cc(=O)n3c2SC[C@H]3C(=O)O)nn1	> 200 µM	inactive
O=C(O)[C@@H]1CSc2c(-c3cn(CC4CC4)nn3)c(Cc3cccc4ccccc34)cc(=O)n21	> 200 µM	inactive
O=C(O)c1c(-c2c[nH]nn2)sc2c(-c3cccc(C(F)(F)F)c3)c(Cc3cccc4ccccc34)cc(=O)n12	> 200 µM	inactive
Cc1ccc(Cn2cc(-c3c(Cc4cccc5ccccc45)cc(=O)n4c3SC[C@H]4C(=O)O)nn2)cc1	75 µM	–
O=C(O)[C@@H]1CSc2c(-c3cn(Cc4ccccc4)nn3)c(Cc3cccc4ccccc34)cc(=O)n21	100 µM	–
Nc1ccc(Cn2cc(-c3c(Cc4cccc5ccccc45)cc(=O)n4c3SC[C@H]4C(=O)O)nn2)cc1	> 200 µM	inactive
O=C(O)[C@@H]1CSc2c(-c3cn(CC4CC4)nn3)c(Cc3cccc4ccccc34)c(Br)c(=O)n21	> 200 µM	inactive
O=C(O)c1c(-c2c[nH]nn2)sc2c(C3CC3)c(Cc3cccc4ccccc34)cc(=O)n12	75 µM	–
O=C(O)[C@@H]1CSc2c(-c3c[nH]nn3)c(Cc3cccc4ccccc34)c(Br)c(=O)n21	> 200 µM	inactive
Cn1cc(-c2sc3c(-c4cccc(C(F)(F)F)c4)c(Cc4cccc5ccccc45)cc(=O)n3c2C(=O)O)nn1	9 µM	–
O=C(O)[C@@H]1CSc2c(-c3cn([C@H](CO)Cc4ccccc4)nn3)c(Cc3cccc4ccccc34)cc(=O)n21	> 200 µM	inactive
Cn1cc(-c2c(Cc3cccc4ccccc34)c(Br)c(=O)n3c2SC[C@H]3C(=O)O)nn1	> 200 µM	inactive
O=C(O)[C@@H]1CSc2c(-c3cn(Cc4ccc([N+](=O)[O-])cc4)nn3)c(Cc3cccc4ccccc34)c(Br)c(=O)n21	35 µM	–
O=C(O)[C@@H]1CSc2c(-c3c[nH]nn3)c(Cc3cccc4ccccc34)cc(=O)n21	> 200 µM	inactive
Cn1cc(-c2sc3c(C4CC4)c(Cc4cccc5ccccc45)cc(=O)n3c2C(=O)O)nn1	150 µM	inactive
